# Screening data as filed in PubChem BioAssay.
# The list is not random: actives were taken first. Their share in the collection is about 3.6%.
# ZTA DNA inh: counter-screen for EBNA-1 inhibitors: inhibitors of Epstein-Barr virus ZTA; AID 2234; inhibition, % at 11 µM; P03206; ZTA-DNA binding, fluorescence polarization; 320,000 tested, 0.15% active; in the data active = inhibition above about 33%
# Target sequence (P03206 whole entry, looked up): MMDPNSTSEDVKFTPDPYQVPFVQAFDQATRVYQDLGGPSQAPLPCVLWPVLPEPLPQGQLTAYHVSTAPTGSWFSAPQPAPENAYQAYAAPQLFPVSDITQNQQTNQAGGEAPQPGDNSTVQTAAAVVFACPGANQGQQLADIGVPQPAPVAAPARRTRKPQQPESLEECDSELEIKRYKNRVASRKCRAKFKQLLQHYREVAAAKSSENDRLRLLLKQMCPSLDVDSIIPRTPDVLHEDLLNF
# NR3A LBD binder: binders of NR3A ligand-binding domain, primary screen, biophysical, differential scanning fluorimetry, uHTS. Tm shift relative to glycine control, % at 25 µM. AID 1259313, 2017. Glutamate receptor ionotropic, NMDA 3A (GRIN3A) ligand-binding domain. 340,000 tested, 2.5% active. NR3A LBD differential scanning fluorimetry, Tm shift; 0% = protein alone, 100% = glycine-bound protein;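 active = melting temperature shift of at least 10% of the positive control shift, at one fixed dose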
# FID counter: compounds displacing fluorescent DNA intercalator, primary screen, artefact control for HCV NS3 helicase inhibitor project, biochemical, FID fluorescence; DNA fluorescent intercalator displacement; inhibition, % at 7.9 µM; 290,000 tested, 0.17% active; in the data active = inhibition above about 37%;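 also: 0% = vehicle and 100% = reference compound; higher means more ethidium bromide displaced from hairpin DNA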
# FGF22 binding: binders of human FGF22 protein, primary screen, FGF22 synaptogenesis inhibitor project, biophysical, thermal shift, single point; recombinant FGF22 thermal shift, SYPRO orange fluorescence; percent of sucrose octasulfate shift, DMSO zero; activity (Tm shift, normalised), % at 9.99 µM; 340,000 tested, 1.5% active; Fibroblast growth factor 22 (Homo sapiens), Q9HCT0;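 active = mean Tm shift, scaled 0 neutral to 100 positive control, at about 1.3% or above, every replicate too, limit read from the data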
# Target sequence (Q9HCT0 whole entry, looked up): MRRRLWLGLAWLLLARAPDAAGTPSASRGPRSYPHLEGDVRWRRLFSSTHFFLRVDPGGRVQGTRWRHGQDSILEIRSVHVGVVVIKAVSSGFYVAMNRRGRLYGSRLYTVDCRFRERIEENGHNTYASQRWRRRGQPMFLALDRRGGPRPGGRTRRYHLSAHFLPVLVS
# NS3 helicase inh: inhibitors of HCV NS3 helicase, primary screen, biochemical, Cy5 molecular beacon fluorescence | Hepatitis C virus NS3 helicase | NS3 helicase DNA unwinding | inhibition, % at 10.9 µM | 290,000 tested, 0.56% active;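 active = inhibition above the mean of all tested compounds plus 3 SD, set per campaign, cut at about 35% in these data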;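 also: 0% = DMSO wells and 100% = thioflavine S control wells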
#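 Measured by: Cy5 fluorescence, 0 and 60 min reads / Assay system: NS3 helicase fragment of HCV / Control set: low DMSO, high thioflavine S at 110 µM / Times: 1 h reaction at 25 °C, ATP-initiated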
# EBNA-1 inh: EBNA-1 DNA-binding inhibitors, primary screen, biochemical, fluorescence polarization; 300,000 tested, 0.34% active; inhibition, % at 14.8 µM; in the data active = inhibition above about 28%
# * marks the source's active call; other numbers are inactive results; · = not tested or not shown.
SMILES,ZTA DNA inh,NR3A LBD binder,FID counter,FGF22 binding,NS3 helicase inh,EBNA-1 inh
CC(=NO)C1CCC2C3CCC4=CC(=NO)CCC4(C)C3C(=O)CC12C (stereo not given),·,18*,·,-1,·,·
CCc1[nH]c(=O)c(C#N)c2c1CSC(C)(C)C2,5,13*,-6,0,4,-2
O=C(N/N=C/c1ccc(O)cc1O)C(=O)N/N=C/c1ccc(O)cc1O,17,36*,1,0,12,11
COc1cccc(NC(=O)N2C[C@@H](O)COC[C@@H]3O[C@H](CC(=O)N(C)C)CC[C@H]32)c1,·,·,·,0,·,·
Cc1cccc(C)c1OCC(=O)Nn1c(=O)[nH]c2ccccc2c1=O,-13,-1,-6,43*,-8,-6
O=C(CN1CCN(S(=O)(=O)c2ccccc2[N+](=O)[O-])CC1)NC(=O)NCc1ccco1,13,-1,-3,43*,-8,-10
NC(=O)c1ccsc1NC(=O)CSc1ccccc1F,7,1,-3,·,-1,-5
Nc1ncnc2c1ncn2[C@@H]1O[C@H](CNCc2ccccc2)[C@@H](O)[C@H]1O,·,-1,·,·,·,·
CC(NC(=O)c1ccccc1N)c1ccccc1 (stereo not given),3,-2,4,43*,5,7
CCCC#Cc1cnc2c(c1)C(=O)N([C@@H](C)CO)C[C@@H](C)[C@H](CN(C)C(=O)c1cnccn1)O2,·,·,·,-1,·,·
NC(=O)c1c(/N=C/c2cccnc2)sc2c1CCCC2,-1,11*,-6,0,7,-10
N#C/C(=C(/O)COC(=O)c1ccccc1O)c1nc2ccccc2s1,9,13*,-7,43,9,5
CN(C)CC(=O)Nc1ccc2c(c1)[C@@H]1C[C@H](CC(=O)NCc3ccccc3)O[C@@H](CO)[C@@H]1O2,·,·,·,0,·,·
CC(=O)N(C)C[C@H]1Oc2ncc(-c3cccc(C#N)c3)cc2C(=O)N([C@H](C)CO)C[C@H]1C,·,·,·,0,·,·
COCCCNc1c2c(nc3ccccc13)CCC2,·,·,·,44*,·,·
CC12CCC(CC1O)C2C(=O)O (stereo not given),·,·,·,43*,·,·
C[C@H](CO)N1C[C@H](C)[C@H](CN(C)S(=O)(=O)c2cn(C)cn2)Oc2ccc(NC(=O)c3ccncc3)cc2C1=O,·,·,·,0,·,·
COc1cccc(C#Cc2ccc([C@@H]3[C@H]4CN(S(=O)(=O)c5ccccc5C)CC(=O)N4[C@H]3CO)cc2)c1,·,·,·,0,·,·
COC(c1ccccc1)c1nnc(CCC(=O)N(C)C(C2CC2)C2CC2)o1 (stereo not given),11,1,-31,44*,-24,-9
NS(=O)(=O)c1ccc(Nc2nc(-c3cccc([N+](=O)[O-])c3)cs2)cc1,5,17*,18,0,0,-3
CO[C@@H]1CN(C)C(=O)c2cc(NC(=O)Nc3cccc(F)c3)ccc2OC[C@H](C)NC[C@@H]1C,·,·,·,0,·,·
Oc1ccc(NC(=S)Nc2ccc(F)cc2)cc1,3,9,-5,1,-4,-9
Fc1ccc(F)c(C2=NNC(=NCC3CCCO3)SC2)c1 (stereo not given),-12,1,-10,43*,7,-2
CCCc1cc(-c2[nH]ncc2-c2ccc3c(c2)OCCCO3)c(O)cc1OC,·,·,-10,·,-10,·
O=C(C[C@H]1C=C[C@H](NC(=O)C2CCC2)[C@@H](CO)O1)NCCCN1CCOCC1,·,·,·,0,·,·
O=C(Nc1ccc(Br)c2ccccc12)c1ccc2ccccc2c1O,3,19*,8,0,29,14
COc1cccc(C2CC(c3c(-c4ccccc4)c4cc(Cl)ccc4[nH]c3=O)=NN2S(C)(=O)=O)c1OC (stereo not given),-1,-3,-32,·,-2,2
